The values below come from the RNAGym collection of RNA variant scans (doi:10.1126/science.aae0568).

The chains are these.
B1: tRNA (parent)
chain: GUUCCGUUGGCGUAAUGGUAACGCGUCUCCCUCCUAAGGAGAAGACUGCGGGUUCGAGUCCCGUACGGAACG

Variants at the floor of the assay were thinned out.

The variants in the data set derive from B1. Description: yeast fitness relative to wild type (ratio to wild type); higher = fitter; tRNA-Arg(CCU), competitive growth, 37 C, YPD. In a few lines:
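The tRNA-Arg(CCU) gene variants were made by chemical synthesis with a 3% per-site mutation rate at 69 sites and inserted at the native genomic locus of Saccharomyces cerevisiae. After pooling, the strains were competed in YPD at 37°C for 24 hours in six parallel replicates. Gene amplicons from the start population and each end population were read by 100-nucleotide paired-end sequencing, and Darwinian fitness relative to wild type was taken from genotype frequency changes. Genotypes needed ≥ 100 starting reads, and estimates < 0.5 were set to 0.5.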
Regarding GAUCCGUUGGCGUAAUGGUAACGCGUCUCCCUCCCAAGGAGAAGACUGCGGGUUCGAGUCCCGUACGGAACG [U2A U35C], the yeast fitness amounted to 0.875.
In the case of GUUCCGUUGGCGUAACGGUAACGCGUCUCCCUUCUCAGGAGAAGACUGCGGGUUCGAGUCCCGUACGGAACG [U16C C33U A36C], the yeast fitness came to 0.589.
To GUUCCGUUGGCGUAAUGGUAACGCGUCUCCCUCCUAAGGAGAAGACUGCGAGUUCGAGUCCCGUACAGAACG [G51A G67A] belongs 0.872; to GGUGCGUUGGCGUAAUGGUACCGCGUCUCCCUCCUAAGGAGAAGACUGCGGGUUCGAGUCCCGUACGGAACG [U2G C4G A21C], 0.725; to GUUCUGUUGGCGUAAUGGUAACGUGUCUCCCUCCUAAGGAGCAGACUGCGGGUUCGAGUCCCGUACGGAACG [C5U C24U A42C], 0.746.
The same measure for GUUCCGUCGGCGUAAUGGUAUCGCGUUUCCCUCCUAACGAGAAGACUGCGGGUUCGAGUCGCGUACGGAACG [U8C A21U C27U G38C C61G]: 0.553; for GUUCCGUUGGCGUAAUGGUAACGCGUCUUCCUCGUAAGGAGAUGACUGCGGGUUCGAGUCCUGUACGGAACG [C29U C34G A43U C62U]: not above 0.5; for GUUCCGAUGGCGUAAUGGUAAUGCGCCUCCCUCCUAAGGGGAUGACUGAGGGUUCGAGUCCCGUACGGAACG [U7A C22U U26C A40G A43U C49A]: not above 0.5.
The same measure for GUUCCGUUGGCGUCAUGGUAACGCCUCUCCCUCCUAAGGAGAAGACUACAGGUUCGAGUCCCGUACGGAACG [A14C G25C G48A G50A]: not above 0.5; for GUUCCGUUGGCGUAAUAGUAACGCGCCCCCCUCCUAAGGAGCAGACUGCGGGUUCGAGUCCCGUAUGGAACG [G17A U26C U28C A42C C66U]: not above 0.5; for GUUCCGUUGGCGUAAUGGUAACCCGUCUCCCUCCUAAGGAGAAGACUCCGGGUUCGAGUCCCGUACGGAACG [G23C G48C]: 0.686.
GUUGCGUUCGCGUAAUGGUAAAGCGUCUCCCUCCUAAGGAGAAGACUGCGGGUUCGAGUCCAGUAGGGAACG [C4G G9C C22A C62A C66G]: the yeast fitness is not above 0.5.
Consider GUUCCGUUGGUGUAAUGGUAUCGCGUCUCCCUCCUAAGGAAAAGACUGCGGGUUCGAGUCACGUACGGAACG [C11U A21U G41A C61A], for which the yeast fitness was not above 0.5.
The same measure for GUUCCGUUGGCGUAAUGGUAACGCGUCCCCCUCCUAAGGAGAAGACUACGGGUUCGAGUCCCGUACGGAACG [U28C G48A]: 0.866.
For GUUCCGUUGGUGUAAUGGUAACGCGUCUCCUUCCUAAGGAAAAGACUGCGGGUUCGAGUCCCGUACGGAACG [C11U C31U G41A], the yeast fitness amounted to 0.714.
The same measure for GUUCCGGUGGCGUACUGGUAACGUGUCUCCCCCCUAAGGAGAGGACUGCGAGUCCGAGUCCCGUACCGAACG [U7G A15C C24U U32C A43G G51A U54C G67C]: not above 0.5; for GUUACGUUGGCGUAAUGAUAACGCGUAUCCCUCCUACGGAGAAGACUGCGGGUUCGAGUCACGUACGGAACG [C4A G18A C27A A37C C61A]: not above 0.5; for GUUCCGUUGGCGUAAUGGUAACGCGUCUCCCUCCUAAGGAGAAGACUGCGGGUACGAGUCCCGUACCAAACG [U54A G67C G68A]: not above 0.5.
GUUCCGUUGGCGAAAUGGUAACGCGUCUCCCUCCUAACGAGAAGACUGCGGGUUCGAGUCCCGUACGGAACG [U13A G38C]: the yeast fitness was determined as 0.619.
Turning to GUUCCGUUGGCGUAAUGGUAACGCGUCUCCCUUCUAAGGAGGAGACUGCGGGUUCGAGUCCCGUACGGAACG [C33U A42G], the yeast fitness turned out to be 0.622.
The same measure for GUUCCGUUGGCGUAAUGGUAACACGUUUCCCUCUUAAGGAGAAGCCUGCGGGUUCGAGUCCCGUACGGAACG [G23A C27U C34U A45C]: not above 0.5.
Turning to GUUCCGUUGGCGUAAUGAAAACGCGUCUCCCUCCUAAGGAGAAGACUGCGGGUUCGAGUCCCGUACGGAACG [G18A U19A], the yeast fitness stood at 0.594.
To GUUCCGUUGGCGUAAUGGUAAAACGUCUCCCUUGUAAGGAGAAGACUGCGAGUUCGAGUCCCGUACGGAACG [C22A G23A C33U C34G G51A] belongs not above 0.5; to GUUCCGUUGGCGUAAUGGUAACGCGUCUCCCUCGUAAGGUGAAGACUGCGGGUUCGAGUCCCGUACGGAACG [C34G A40U], 0.596; to GUUCCGUUGGGGUAUUGGUAAUGCGUCUCCCUCCUAAGGAGGAGACUGCGGGUUCGAGUCCCGUAUGGAACG [C11G A15U C22U A42G C66U], not above 0.5.
In the case of GUUCCGUUAGCGUAAUGGUAACGCGUCUCCCUCCUACGGAGAAGACUGCGGGUUCGAGUCCCGUACGGAACG [G9A A37C], the yeast fitness was 0.918.
To GUUCCGUUGGCGUAAUGGUAACGCCUCUCCCUCCUAAGGAGUAGAUUGCGGGUUCGAGUCCCGUACGGAACG [G25C A42U C46U] belongs 0.502; to GUUCCGUUGGCGUAAUGGUAACGCGUCUCCCUCCUAAGGAGUAGACUGCGGGUUCGAGACCCGUACGGAACG [A42U U59A], 0.668.
The same measure for GUUCCGUUGGCGUAAUGGUAACGCGUCUCCCUCCUAAGGAGAAGACUGUGGGUUUGAAUCCCGUACGGAACG [C49U C55U G58A]: not above 0.5; for GUUCCGUUGGCGUAAUGGUAACGCGUCUCCGUCCUAAGGAGAAGACUACGGGUUCGAGCCCCGUACGGAACG [C31G G48A U59C]: 0.793; for GUUCCGUUGGCGUAAUGGUAACGGGUCUCACUCCUAAGGAGAAGAUUGCGGCUUCGAGUCCCGUACGGAACG [C24G C30A C46U G52C]: not above 0.5.
In the case of GUUCCGUUGGCGUAAUGGUAACGCGGCUCCGACCUAAGGAGAAGACUGCGGGUUCGAGUCCCGUACGGAACG [U26G C31G U32A], the yeast fitness was 0.691.
To GCUCAGUUGGCGUAAUGGUAACGAGUCUCCCUCCUAAGGAGAAGACUGCGGGUUCGAGUCCCGGACGGAACG [U2C C5A C24A U64G] belongs not above 0.5; to GUUCCGUUGGCGUAAUGGUGACGCGUCUCCCUUCUAAGAAGAAGACUGCGGGUUCGAGUCCCGUACGGCACG [A20G C33U G39A A69C], not above 0.5.
As to GUUCCGUUGGCGUAAGGGUAAGGCGUCUCCCUCCUAAGGAGAAGACUGCGGGUUCGAGUCCCGUACGGAACG [U16G C22G], the yeast fitness was 1.
Regarding GUUCCGUUGGCGUAAUGGUGACGCGUCUCCCUCCUAAGGAGAAGACUGCGGGUUCGAGUCCCGUACGCAACG [A20G G68C], the yeast fitness was found to be 0.758.
To GCUCCGUUGGCGUAAUGGUAACGCGUCUCCCUCCUAAGGAGAUGACUGCGGGUUCGAGUCCCGUACGGAACG [U2C A43U] belongs 0.989.
